# Legend:
# CHO [1] = test: Effect on cell morphology in CHO cells expressing African green monkey SOAT1 up to 21 to 23 uM; assay type: ADME, cell-based, Cricetulus griseus; conditions: chinese hamster
# CHO [2] = test: Effect on cell morphology in CHO cells expressing African green monkey SOAT2 up to 21 to 23 uM; assay type: ADME, cell-based, Cricetulus griseus; conditions: chinese hamster
# [3] = biological target: T1, Sterol O-acyltransferase 2 (Chlorocebus aethiops, UniProt O77759); test: Inhibition of African green monkey SOAT2 isolated from CHO cell microsomes assessed as decrease in [14C]CE synthesis from [1-14C]oleoyl-CoA after 5 mins
# T1 sequence (O77759 whole entry): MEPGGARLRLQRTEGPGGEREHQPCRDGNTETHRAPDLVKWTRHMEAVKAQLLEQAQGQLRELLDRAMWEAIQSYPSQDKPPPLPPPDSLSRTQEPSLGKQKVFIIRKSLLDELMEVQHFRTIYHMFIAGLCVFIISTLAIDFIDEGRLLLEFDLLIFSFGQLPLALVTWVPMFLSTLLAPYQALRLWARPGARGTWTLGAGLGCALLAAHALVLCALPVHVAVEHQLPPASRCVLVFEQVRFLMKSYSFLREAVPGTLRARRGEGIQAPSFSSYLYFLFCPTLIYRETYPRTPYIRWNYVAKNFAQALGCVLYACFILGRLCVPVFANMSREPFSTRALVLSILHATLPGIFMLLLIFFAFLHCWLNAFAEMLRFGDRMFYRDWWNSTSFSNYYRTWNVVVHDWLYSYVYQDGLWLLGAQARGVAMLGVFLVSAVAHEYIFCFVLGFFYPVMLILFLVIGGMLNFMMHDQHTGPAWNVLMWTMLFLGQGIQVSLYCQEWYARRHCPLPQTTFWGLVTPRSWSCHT
# [4] = biological target: T1, Sterol O-acyltransferase 2; test: Inhibition of African green monkey SOAT2 expressed in CHO cells assessed as decrease in [14C]CE synthesis from [14C]oleic acid after 6 hrs; assay type: cell-based
# CHO [5] = test: Effect on phospholipid synthesis in CHO cells expressing African green monkey SOAT1 up to 21 to 23 uM; assay type: ADME, cell-based, Cricetulus griseus; conditions: chinese hamster
# Procedure, shortened: (§1)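 SOAT1- or SOAT2-expressing CHO cells were grown in Ham's F-12 with MEM vitamins, geneticin (300 μg/mL) and 10% heat-inactivated FBS at 37 °C, 5% CO2. Cells were seeded at 1.25 × 10⁵/well, recovered overnight, and used at ≥80% confluence. Compound stocks in CH3OH (0–1 mg/mL) were added with [14C]oleic acid (1 nmol) for 6 h. Lipids were Bligh–Dyer extracted, and [14C]PL was resolved by TLC and imaged.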
# [6] = biological target: T2, Sterol O-acyltransferase 1 (Chlorocebus aethiops, UniProt O77760); test: Inhibition of African green monkey SOAT1 expressed in CHO cells assessed as decrease in [14C]CE synthesis from [14C]oleic acid after 6 hrs; assay type: cell-based
# T2 sequence (O77760 whole entry): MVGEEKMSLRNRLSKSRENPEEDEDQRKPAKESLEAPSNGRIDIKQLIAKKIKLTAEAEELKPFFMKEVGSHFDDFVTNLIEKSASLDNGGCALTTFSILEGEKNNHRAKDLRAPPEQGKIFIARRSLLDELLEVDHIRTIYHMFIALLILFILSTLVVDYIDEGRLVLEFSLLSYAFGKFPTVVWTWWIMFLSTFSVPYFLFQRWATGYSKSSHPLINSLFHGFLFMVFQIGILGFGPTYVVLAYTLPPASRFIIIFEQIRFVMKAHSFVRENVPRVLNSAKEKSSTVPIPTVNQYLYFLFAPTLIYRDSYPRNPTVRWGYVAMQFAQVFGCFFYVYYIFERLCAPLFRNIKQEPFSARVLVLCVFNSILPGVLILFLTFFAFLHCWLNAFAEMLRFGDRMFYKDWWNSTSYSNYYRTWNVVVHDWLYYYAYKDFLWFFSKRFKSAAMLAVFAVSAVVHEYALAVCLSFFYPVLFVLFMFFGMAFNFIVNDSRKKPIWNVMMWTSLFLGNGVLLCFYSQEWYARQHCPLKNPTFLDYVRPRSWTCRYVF
# CHO [7] = test: Effect on phospholipid synthesis in CHO cells expressing African green monkey SOAT2 up to 21 to 23 uM; assay type: ADME, cell-based, Cricetulus griseus; conditions: chinese hamster; procedure, shortened: as §1
# Chlorocebus aethiops [8] = organism: Chlorocebus aethiops; test: Selectivity index, ratio of IC50 for African green monkey SOAT1 expressed in CHO cells to IC50 for African green monkey SOAT2 expressed in CHO cells; assay type: cell-based
# Procedure, shortened: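 Monolayers of SOAT1- or SOAT2-CHO cells (≥80% confluent, overnight recovery) got CH3OH compound stocks (0–1 mg/mL) plus [14C]oleic acid (1 nmol, 1.85 kBq) for 6 h at 37 °C. Cells were SDS-lysed and Bligh–Dyer extracted, and [14C]CE was quantified by TLC radioimaging as percent of control. IC50s came from triplicate experiments, mean ± SD. SI = log(IC50 SOAT1/IC50 SOAT2).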
# [9] = biological target: T2, Sterol O-acyltransferase 1; test: Inhibition of African green monkey SOAT1 isolated from CHO cell microsomes assessed as decrease in [14C]CE synthesis from [1-14C]oleoyl-CoA after 5 mins
# Chlorocebus aethiops [10] = organism: Chlorocebus aethiops; test: Selectivity index, ratio of IC50 for African green monkey SOAT1 isolated from CHO cell microsomes to IC50 for African green monkey SOAT2 isolated from CHO cell microsomes
# Procedure, shortened: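 Microsomes were made by homogenizing SOAT1- or SOAT2-CHO cells in sucrose/KCl/KH2PO4/EDTA buffer (pH 7.2) and pelleting at 100,000 × g, 1 h, 4 °C. They were incubated with fatty-acid-free BSA and compound in methanol, and the reaction was started with [1-14C]oleoyl-CoA for 5 min at 37 °C. It was stopped with CHCl3:MeOH 2:1, and [14C]CE was measured by TLC radioimaging. Values are mean ± SD, n = 3. SI = log(IC50 SOAT1/IC50 SOAT2).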
Compound,Activity (CHO [1]),Activity (CHO [2]),IC50 [3],IC50 [4],Activity (CHO [5]),IC50 [6],Activity (CHO [7]),log(RatioIC50) (Chlorocebus aethiops [8]),IC50 [9],-log(RatioIC50) (Chlorocebus aethiops [10]),-log(RatioIC50) (Chlorocebus aethiops [8])
C[C@@H](C[C@H]1C(=O)N(C)[C@@H](C[C@H](C)C(Cl)(Cl)Cl)C(=O)N1C)C(Cl)(Cl)Cl,Non-Toxic,Non-Toxic,5300 nM,4200 nM,Non-Toxic,5200 nM,Non-Toxic,0.092,2100 nM,0.4,–
CCC(=O)[C@H](C[C@H](C)C(Cl)(Cl)Cl)NC(=O)[C@H](C[C@H](C)C(Cl)(Cl)Cl)N(C)C,Non-Toxic,Non-Toxic,860 nM,2800 nM,Non-Toxic,780 nM,Non-Toxic,–,230 nM,0.57,0.56
CCC(=O)[C@H](C[C@H](C)C(Cl)(Cl)Cl)NC(=O)/C=C/[C@H](C)C(Cl)(Cl)Cl,Non-Toxic,Non-Toxic,3200 nM,2400 nM,Non-Toxic,1200 nM,Non-Toxic,–,1000 nM,0.51,0.3
